# Columns and labels:
# [1] = molecular target: T1, Human immunodeficiency virus type 1 integrase (Human immunodeficiency virus 1, UniProt Q7ZJM1); assay: Inhibitory concentration against purified recombinant integrase by strand transfer 3D search (experiment 1)
# In short: (§1)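 Recombinant wild-type HIV-1 integrase, final 200 nM, preincubated with inhibitor for 30 min at 30 °C. Buffer: 50 mM NaCl, HEPES/MOPS, 7.5 mM MnCl2 when specified, 10% DMSO, 10% glycerol, BSA, 2-mercaptoethanol. Then 20 nM 5′-32P-labeled 21-mer U5 LTR duplex (AE117/AE118) added for 60 min. Products separated on denaturing 20% urea gel and quantified by phosphorimager. 3′-processing (19-mer) and strand transfer products read in one reaction. IC50 read from plot of concentration vs percent inhibition, several concentrations.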
# [2] = molecular target: T1, Human immunodeficiency virus type 1 integrase; assay: Inhibitory concentration against purified recombinant integrase by strand transfer in vitro assay (experiment 2); in short: as §1
# [3] = molecular target: T1, Human immunodeficiency virus type 1 integrase; assay: Inhibitory concentration against purified recombinant integrase by 3'-processing in vitro assay (experiment 1); in short: as §1
# [4] = molecular target: T1, Human immunodeficiency virus type 1 integrase; assay: Inhibitory concentration against purified recombinant integrase by strand transfer in vitro assay (experiment 1); in short: as §1
# [5] = molecular target: T1, Human immunodeficiency virus type 1 integrase; assay: Inhibitory concentration against purified recombinant integrase by 3'-processing in vitro assay (experiment 2); in short: as §1
# [6] = molecular target: T1, Human immunodeficiency virus type 1 integrase; assay: Inhibitory concentration against purified recombinant integrase by 3'-processing in 3D search (experiment 1); in short: as §1
# [7] = molecular target: T1, Human immunodeficiency virus type 1 integrase; assay: Inhibitory concentration against purified recombinant integrase by 3'-processing in 3D search (experiment 2); in short: as §1
# [8] = molecular target: T1, Human immunodeficiency virus type 1 integrase; assay: Inhibitory concentration against purified recombinant integrase by strand transfer 3D search (experiment 2); in short: as §1
# [9] = molecular target: Human immunodeficiency virus type 1 integrase (Human immunodeficiency virus 1) (UniProt Q7ZJM1); assay: Percentage inhibition was obtained by performing in vitro assay on purified recombinant integrase by strand transfer method at 100 micro g/mL (experiment 1)
# In short: (§2)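 Single concentration of 100 µg/mL tested. Recombinant HIV-1 integrase (200 nM final) preincubated with compound for 30 min at 30 °C in Mn2+/DMSO buffer, then reacted for 60 min with 20 nM 5′-32P-labeled 21-mer LTR duplex. Gel and phosphorimager quantitation of 19-mer 3′-processing and strand transfer products. %I = 100×[1−(D−C)/(N−C)], relative to DNA-alone and DNA+integrase controls.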
# [10] = molecular target: Human immunodeficiency virus type 1 integrase (Human immunodeficiency virus 1) (UniProt Q7ZJM1); assay: Percentage inhibition was obtained by performing in vitro assay on purified recombinant integrase by 3''-processing method at 100 micro g/mL (experiment 2); in short: as §2
# [11] = molecular target: Human immunodeficiency virus type 1 integrase (Human immunodeficiency virus 1) (UniProt Q7ZJM1); assay: Percentage inhibition was obtained by performing in vitro assay on purified recombinant integrase by strand transfer method at 100 micro g/mL (experiment 2); in short: as §2
# [12] = molecular target: Human immunodeficiency virus type 1 integrase (Human immunodeficiency virus 1) (UniProt Q7ZJM1); assay: Percentage inhibition was obtained by performing in vitro assay on purified recombinant integrase by 3''-processing method at 100 micro g/mL (experiment 1); in short: as §2
# [13] = molecular target: T1, Human immunodeficiency virus type 1 integrase; assay: Inhibitory concentration against purified recombinant integrase by 3'-processing in vitro assay
# [14] = molecular target: T1, Human immunodeficiency virus type 1 integrase; assay: Inhibitory concentration against purified recombinant integrase by strand transfer in vitro assay
# [15] = molecular target: T1, Human immunodeficiency virus type 1 integrase; assay: Inhibitory concentration against purified recombinant integrase by 3'-processing in 3D search
# [16] = molecular target: T1, Human immunodeficiency virus type 1 integrase; assay: (§3) Inhibitory concentration against purified recombinant integrase by strand transfer 3D search
# [17] = molecular target: T1, Human immunodeficiency virus type 1 integrase; assay: Inhibitory concentration against purified recombinant integrase by strand transferrin vitro assay; in short: as §1
# [18] = molecular target: T1, Human immunodeficiency virus type 1 integrase; assay: as §3; in short: as §1; remark: listed apart in the source
# T1 sequence (Q7ZJM1 whole entry): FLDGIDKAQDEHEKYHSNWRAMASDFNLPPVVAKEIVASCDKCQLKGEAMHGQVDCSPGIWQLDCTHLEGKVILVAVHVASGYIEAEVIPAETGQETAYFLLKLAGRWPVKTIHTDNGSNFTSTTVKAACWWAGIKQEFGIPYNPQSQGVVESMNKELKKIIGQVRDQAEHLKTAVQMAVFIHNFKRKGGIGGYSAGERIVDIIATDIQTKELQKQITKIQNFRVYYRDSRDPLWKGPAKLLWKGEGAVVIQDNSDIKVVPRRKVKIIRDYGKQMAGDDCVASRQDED
# Human immunodeficiency virus type 1 integrase (Human immunodeficiency virus 1), sequence (Q7ZJM1 as listed by the source): as the sequence (Q7ZJM1 whole entry) above
smiles,measurement,setting,value
C[C@H]1C(=O)c2c(cc(O)c(C3OC(CO)C(O)C(O)C3O)c2O)OC1c1ccc(O)c(O)c1 (stereo not given in full),IC50,[1],103 µM
same,IC50,[2],47.6 µM
same,IC50,[3],177 µM
same,IC50,[4],103 µM
same,IC50,[5],124 µM
same,IC50,[6],177 µM
same,IC50,[7],125 µM
same,IC50,[8],47.4 µM
O=C(NN(CCO)CCO)c1ccccc1,inhibition,[9],52.4%
same,inhibition,[10],43.9%
same,inhibition,[11],69.9%
same,inhibition,[12],25%
O=c1ccc2cc(O[C@@H]3O[C@H](CO)[C@@H](O)[C@H](O)[C@H]3O)c(O)cc2o1,inhibition,[9],67.7%
same,inhibition,[10],29.6%
same,inhibition,[11],34.2%
same,inhibition,[12],40.8%
O=C(N/N=C/c1ccccc1O)C(O)c1ccccc1 (stereo not given),inhibition,[9],77.9%
same,inhibition,[10],45.8%
same,inhibition,[11],70.2%
same,inhibition,[12],37%
O=C(N/N=C/c1ccccc1O)C(O)(c1ccccc1)c1ccccc1,inhibition,[9],70.5%
same,inhibition,[10],56.7%
same,inhibition,[11],74.1%
same,inhibition,[12],34.7%
COc1cc2oc(-c3ccc(O)cc3)cc(=O)c2c(O)c1C1OC(CO)C(O)C(O)C1O (stereo not given),IC50,[1],134 µM
same,IC50,[2],143 µM
same,IC50,[3],224 µM
same,IC50,[4],134 µM
same,inhibition,[9],92.2%
same,IC50,[5],291 µM
same,inhibition,[10],43.4%
same,inhibition,[11],66.8%
same,inhibition,[12],62.7%
same,IC50,[6],224 µM
same,IC50,[7],291 µM
same,IC50,[8],143 µM
O=C(OCCO)c1ccccc1O,inhibition,[9],17.1%
same,inhibition,[10],2.6%
same,inhibition,[11],18.9%
same,inhibition,[12],10.9%
O=C(O)CNC(=O)c1ccccc1O,inhibition,[9],25%
same,inhibition,[10],33.3%
same,inhibition,[11],33.3%
same,inhibition,[12],28.9%
O=C(CC(=O)Nc1ccccc1O)Nc1ccccc1O,inhibition,[9],57.2%
same,inhibition,[10],17.6%
same,inhibition,[11],37%
same,inhibition,[12],23.1%
CCCCCCCCCCCCCCCCCCCN1CN(CO)CN(CO)C1=O,inhibition,[9],54.4%
same,inhibition,[10],43.2%
same,inhibition,[11],69.7%
same,inhibition,[12],20.8%
O=C(NCO)c1ccccc1O,inhibition,[9],61.5%
same,inhibition,[10],10.2%
same,inhibition,[11],55.2%
same,inhibition,[12],25.8%
O=C(NNC(=O)c1ccccc1O)c1ccccc1O.O=C(NNCC(O)COc1ccccc1)c1ccccc1O (stereo not given),IC50,[13],2 µM
same,IC50,[14],1.5 µM
same,IC50,[15],1.04 µM
same,IC50,[16],0.801 µM
O=C(NCO)NCOCn1c(=O)n(CO)c(=O)n(CO)c1=O,IC50,[13],5.3 µM
same,IC50,[14],5 µM
same,IC50,[15],5.29 µM
same,IC50,[16],4.98 µM
COc1cc(N)ccc1C(=O)NC(CCC(=O)O)C(=O)O (stereo not given),IC50,[1],203 µM
same,IC50,[2],271 µM
same,IC50,[3],228 µM
same,IC50,[4],203 µM
same,IC50,[5],271 µM
same,IC50,[6],230 µM
same,IC50,[7],270 µM
same,IC50,[8],270 µM
O=C(CCCCC(=O)c1ccc(O)cc1O)OCCO,IC50,[1],184 µM
same,IC50,[2],233 µM
same,IC50,[3],294 µM
same,IC50,[4],185 µM
same,IC50,[5],367 µM
same,IC50,[6],294 µM
same,IC50,[7],368 µM
same,IC50,[8],234 µM
CCN(CC)CCCC(C)Nc1ccnc2ccc(Cl)nc12 (stereo not given),inhibition,[9],87.4%
same,inhibition,[10],30.6%
same,inhibition,[11],56.6%
same,inhibition,[12],43.7%
O=C(CC(O)(c1ccccc1)c1ccc(Cl)cc1)NC(=O)c1ccccc1O (stereo not given),IC50,[1],101 µM
same,IC50,[2],142 µM
same,IC50,[3],182 µM
same,IC50,[4],101 µM
same,IC50,[5],238 µM
same,IC50,[6],182 µM
same,IC50,[7],237 µM
same,IC50,[8],141 µM
O=C1Oc2ccccc2C(O)C1C(c1ccccc1)C1C(=O)Oc2ccccc2C1O (stereo not given),IC50,[13],43.4 µM
same,IC50,[14],38.8 µM
O=C(NO)/C(CC(=O)c1ccc(O)cc1O)=N\O,IC50,[1],16.5 µM
same,IC50,[2],35.8 µM
same,IC50,[3],29.9 µM
same,IC50,[4],16.5 µM
same,IC50,[5],71.3 µM
same,IC50,[6],29.9 µM
same,IC50,[7],70.8 µM
same,IC50,[8],35.8 µM
CCC/C=C/C=C/[C@@H]1C[C@@H](O)[C@@H](O)C(=O)[C@H]1CO,IC50,[1],267 µM
same,IC50,[2],135 µM
same,IC50,[3],350 µM
same,IC50,[4],268 µM
same,IC50,[5],289 µM
same,IC50,[6],350 µM
same,IC50,[7],291 µM
same,IC50,[8],134 µM
O=C(N/N=C/c1ccc(O)cc1O)N/N=C/c1ccc(O)cc1O,IC50,[13],26 µM
same,IC50,[17],20.6 µM
same,IC50,[15],26.3 µM
same,IC50,[18],20.6 µM
O=C(NCCO)c1cc(Cl)ccc1O,inhibition,[9],0%
same,inhibition,[10],2.2%
same,inhibition,[11],13.4%
same,inhibition,[12],0.4%
Cc1cc(CC(=O)NCCO)n(CCO)c(=O)c1,inhibition,[9],90.6%
same,inhibition,[10],30.3%
same,inhibition,[11],47.9%
same,inhibition,[12],45.3%
O=C(CC(O)c1cccnc1)CC(O)c1cccnc1 (stereo not given),inhibition,[9],48.1%
same,inhibition,[10],19.1%
same,inhibition,[11],43.2%
same,inhibition,[12],22.5%
CCN(CC)CCCC(C)Nc1cc(F)cc2cccnc12 (stereo not given),inhibition,[9],27.6%
same,inhibition,[10],41.2%
same,inhibition,[11],48.9%
same,inhibition,[12],36.5%

# From ChEMBL document CHEMBL1129974, “Discovery of HIV-1 integrase inhibitors by pharmacophore searching” (J Med Chem, 1997)
